We go through eight compounds from article PMC3557599 (Toxicology and applied pharmacology, 2012).

Data set [1] in a line: Reaction with GSH in the presence of filtered rat liver cytosol. The format is in vitro ADME. The note with it: for Half-life +GSH + Cytosol: 0.459 mM compound, 1.53 mM GSH, filtered rat liver cytosol 2 mg/mL, 37°C; for reduction of half-life in the presence of liver cytosol: +GSH + cytosol vs +GSH alone. Summed up: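 Rat liver cytosol came from male Sprague-Dawley rats (180–225 g). It was filtered three times through centrifugal filters with pH 7.4 phosphate buffer to strip GSH and small molecules, and protein was measured by Lowry. Test compound (0.459 mM), GSH (1.53 mM) and cytosol (2 mg/mL) were incubated at 37°C. Aliquots were taken every 2.5 or 5 min, TFA-acidified, and run on C18 HPLC with UV detection. Diastereomer half-lives came from first-order kinetics.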

In the next data set the test system is rats. To be noted: 230 µmol/kg b.w. ref Lash et al., 1994; cited from earlier work.
The nature of data set [2]: Reactivity toward GSH in phosphate buffer pH 7.4 at 37°C. The format is physicochemical. The procedure, abridged: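 Test compound (0.459 mM) and GSH (1.53 mM) were incubated in 0.1 M KH2PO4/0.1 M KCl/5 mM Na2EDTA, pH 7.4, in a shaking bath at 37°C. Aliquots were taken every 5–10 min for up to 60 min and TFA-acidified. Analysis was C18 HPLC with an acetonitrile/0.1% TFA gradient, reading UV 220 nm for sulfoxide loss and 260 nm for products. Diastereomer half-lives came from first-order kinetics. Conjugates (3 mM compound, 10 mM GSH, 1 h) were isolated and identified by positive-ESI LC/MS-TOF.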

Data set [3] concerns isolated rat renal proximal tubule cells. To be noted: cited from earlier work.
For data set [4] the following is noted: ref Commandeur et al., 1991; cited from earlier work.
Another data set deals with male Sprague-Dawley rats. The format is in vivo, rat. To be noted: 230 µmol/kg b.w. i.p.; for BUN levels compared to control (saline-treated) rats / AST and ALT levels: 24 h after dosing; for AST and ALT levels: vs saline-treated rats; for Urine protein/creatinine ratio: vs saline; for urine volume: saline-treated rats 0.20 ± 0.04 dL; for nephrotoxicity based on the biochemical endpoints assayed: equimolar comparison.

The test system of another data set is kidneys of male rats. The data set is described as follows: Kidney histopathology, grading of tubular necrosis in inner and outer zone. To be noted: 230 µmol/kg b.w. i.p., 24 h post treatment. Format: in vivo, rat.

Where two headings read alike, the source gives them in different places.

Consider `CC(=O)N[C@@H](C[S+]([O-])C(Cl)=CCl)C(=O)O` (single isomer, unassigned) [NA-DCVCS I, N-acetyl-S-(1,2-dichlorovinyl)-L-cysteine sulfoxide], for which, in data set [1], the “Half-life +GSH + Cytosol” value came to 5.4 min and the “reduction of half-life in the presence of liver cytosol” value (“reduction of half-life” for short) was 2 fold.

As to `CC(=O)N[C@@H](C[S+]([O-])C(Cl)=CCl)C(=O)O` (single isomer, unassigned) [NA-DCVCS II, N-acetyl-S-(1,2-dichlorovinyl)-L-cysteine sulfoxide], in data set [1], the “Half-life +GSH + Cytosol” value stood at 2.3 min and the “reduction of half-life” value came out at 10 fold.

Take `N[C@@H](CSC(Cl)=CCl)C(=O)O` [DCVC, S-(1,2-dichlorovinyl)-L-cysteine]: the kidney histopathology result with rats is “scattered, patchy foci of tubular necrosis”.

Consider `CC(=O)N[C@@H](CSC(Cl)=CCl)C(=O)O` [NA-DCVC, N-Acetyl-S-(1,2-dichlorovinyl)-L-cysteine], for which the “reaction with GSH (formation of glutathione conjugates)” value (shortened to “reaction with GSH”) in data set [2] was “not reactive with GSH”. Besides, the cytotoxicity result in data set [3] (isolated rat proximal tubule cells ref Commandeur et al., 1991) was “less cytotoxic then DCVC”. Besides, the “mutagenicity in the Ames test” value in data set [4] was “strong mutagen”. In addition, in the data set with male Sprague-Dawley rats, the “Urinary excretion of glucose over 24 h compared to saline-treated rats” value came to 113 fold; the “BUN levels compared to control (saline-treated) rats” value (shortened to “BUN levels compared to control”) is on record as “approximately 3 fold”; the “AST and ALT levels” value is listed as “not different from saline-treated rats”; the “nephrotoxicity based on the biochemical endpoints assayed” value is recorded as “less nephrotoxic than DCVCS”. In the data set with male Sprague-Dawley rats (24 h urine), the Urine protein/creatinine ratio entry is “elevated” and the urine volume was determined as 0.32 ± 0.11 dL. In addition, the “kidney region primarily affected by lesions” value in the data set on kidneys of male rats was “cortico-medullary proximal tubules (S2–S3 segments)”.

For `CC(=O)N[C@@H](C[S+]([O-])C(Cl)=CCl)C(=O)O` (stereo partly drawn) [NA-DCVCS, N-acetyl-S-(1,2-dichlorovinyl)-L-cysteine sulfoxide], the “reaction with GSH” value in data set [2] was “the corresponding glutathione conjugates were detected”. In addition, the cytotoxicity entry in data set [3] (isolated rat renal proximal tubule cells ref Werner et al., 1996) is listed as “more cytotoxic than NA-DCVC”. Besides, in the data set on male Sprague-Dawley rats, the “Urinary excretion of glucose over 24 h compared to saline-treated rats” value was determined as 89 fold; the “BUN levels compared to control” value is “approximately 3 fold”; the “AST and ALT levels” value is listed as “not different from saline-treated rats”; the “nephrotoxicity based on the biochemical endpoints assayed” value is on record as “less nephrotoxic than DCVCS”. Besides, in the data set with male Sprague-Dawley rats (24 h urine), the Urine protein/creatinine ratio result is listed as “elevated”. Also, in the data set with kidneys of male rats, the “kidney region primarily affected by lesions” value is recorded as “cortico-medullary proximal tubules (S2–S3 segments)”.

On to “S-(1,2-dichlorovinyl)-L-cysteine sulfoxide [DCVCS I, reference compound]”, for which, in data set [1], the “Half-life +GSH + Cytosol” value was 1.4 min and the “reduction of half-life” value is recorded as 10 fold.

For the compound “S-(1,2-dichlorovinyl)-L-cysteine sulfoxide [DCVCS II, reference compound]”, in data set [1], the “Half-life +GSH + Cytosol” value was 3.1 min and the “reduction of half-life” value is 2 fold.

Regarding “S-(1,2-dichlorovinyl)-L-cysteine sulfoxide [DCVCS, reference compound]”, the “reaction with GSH” value in data set [2] was “the corresponding glutathione conjugates were detected”. For the same compound, the anuric rats result in the data set with male Sprague-Dawley rats (24 h) was “two out of the four”. Besides, the “BUN levels compared to control” value with male Sprague-Dawley rats amounted to 7 fold. Also, in the data set on male Sprague-Dawley rats (24 h urine, rats anuric or producing little urine), the Glucose excretion entry is “not different than saline-treated rats”. Moreover, the urine volume with male Sprague-Dawley rats (24 h urine) was 0.05 ± 0.07 dL. The “kidney region primarily affected by lesions” value in the data set on kidneys of male rats is recorded as “outer cortical proximal tubules (S1–S2 segments)”.
